Source: ChEMBL document CHEMBL1671663, “In vivo characterization of the peptide deformylase inhibitor LBM415 in murine infection models” (Antimicrob Agents Chemother, 2009)
≈ marks a conversion by molar mass, not a printed value.

Key:
Type in all cases: functional
Streptococcus pneumoniae [1] = experiment: Antimicrobial activity against multiple drug-resistant Streptococcus pneumoniae ATCC 700677 by broth microdilution method
In short: (§1)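 MICs determined by broth microdilution following CLSI guidelines. Inocula came from overnight Mueller-Hinton broth (ATCC 49951, NB01021) or overnight Trypticase soy agar culture (ATCC 6301). ATCC 6303 and ATCC 700677 came from a 5-h log culture in Todd-Hewitt broth–30% horse serum.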

Streptococcus pneumoniae [2] = experiment: Antimicrobial activity against multiple drug resistant Streptococcus pneumoniae ATCC 700677 infected in po dosed BALB/c mouse administered twice daily for 3 days; settings: ATCC 700677, po, 72 h
In short: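 Female BALB/c mice (19–23 g) infected intraperitoneally with ATCC 700677 from a 5-h Todd-Hewitt–30% horse serum log culture, suspended in 5% hog mucin, 1.5 × 10^7 to 2 × 10^7 CFU/mouse. Groups of 5–6, typically three dose levels; vehicle controls. Dosed 1, 5, 17, 27, 42, 51 h post-infection. ED50 from day-8 survival by probit analysis, with 95% CI.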

Staphylococcus aureus [3] = experiment: Antimicrobial activity against methicillin-susceptible Staphylococcus aureus ATCC 13709 by broth microdilution method
In short: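 MIC by broth microdilution following CLSI guidelines.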

Streptococcus pneumoniae [4] = experiment: Antimicrobial activity against Streptococcus pneumoniae ATCC 6303 by broth microdilution method; in short: as §1
Streptococcus pneumoniae [5] = experiment: Antimicrobial activity against Streptococcus pneumoniae ATCC 6301 by broth microdilution method; in short: as §1
Staphylococcus aureus [6] = experiment: Antimicrobial activity against methicillin-resistant Staphylococcus aureus NB01021 by broth microdilution method; in short: as §1
Staphylococcus aureus [7] = experiment: Antimicrobial activity against methicillin-susceptible Staphylococcus aureus ATCC 49951 by broth microdilution method; in short: as §1
Staphylococcus aureus [8] = experiment: Antimicrobial activity against methicillin-resistant Staphylococcus aureus NB01021 infected in sc dosed BALB/c mouse administered 0, 4, 23 hrs post infection
In short: (§2)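 Female BALB/c mice (19–23 g) infected intraperitoneally with MRSA NB01021 in 5% hog gastric mucin, 2.1 × 10^7 to 2.8 × 10^7 CFU/mouse (0.3 ml), 10–100× minimal lethal dose. Three dose levels, groups of 5–6; vehicle controls. Treatment 0, 4 and 23 h post-infection. Observed 8 days; ED50 with 95% CI by probit analysis of day-8 survival.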

Staphylococcus aureus [9] = experiment: Antimicrobial activity against methicillin susceptible Staphylococcus aureus ATCC 49951 infected in sc dosed NMRI mouse treated 1 and 5 hrs post infection; settings: ATCC 49951, sc
In short: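 Intraperitoneal infection (0.3 ml/mouse, 10 to 100 times minimal lethal dose) with inoculum in 0.86% NaCl; ATCC 49951 grown overnight in Mueller-Hinton broth (1.7 × 10^7 to 2.2 × 10^7 CFU/mouse), ATCC 13709 in tryptic soy broth (7.3 × 10^7 to 2 × 10^8 CFU/mouse). Groups of 5 to 6 mice, typically three doses, treated 1 and 5 h postinfection; vehicle controls. ED50 by probit analysis of day-8 survival.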

Staphylococcus aureus [10] = experiment: Antimicrobial activity against methicillin susceptible Staphylococcus aureus ATCC 13709 infected in sc dosed NMRI mouse treated 1 and 5 hrs post infection; settings: ATCC 13709, sc
In short: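 Systemic infection: ATCC 13709 grown overnight in tryptic soy broth and suspended in 0.86% NaCl. Given intraperitoneally at 7.3 × 10^7 to 2 × 10^8 CFU/mouse, 10–100× the minimal lethal dose, 0.3 ml/mouse. Groups of 5–6 mice, typically three dose levels; controls got vehicle. Dosed 1 and 5 h post-infection. Survival followed 8 days; ED50 (protection of 50%) with 95% CI by probit analysis of day-8 survival.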

Staphylococcus aureus [11] = experiment: Antimicrobial activity against methicillin-resistant Staphylococcus aureus NB01021 infected in po dosed BALB/c mouse administered 0, 4, 23 hrs post infection; in short: as §2

In the case of `CC[C@H]1OC(=O)[C@H](C)C(=O)[C@H](C)[C@@H](O[C@@H]2O[C@H](C)C[C@H](N(C)C)[C@H]2O)[C@](C)(OC)C[C@@H](C)C(=O)[C@H](C)[C@H]2N(CCCCn3cnc(-c4cccnc4)c3)C(=O)O[C@]12C` [TELITHROMYCIN], the MIC (Streptococcus pneumoniae [1]) is reported as ≤ 0.25 µg/mL, the ED50 (Streptococcus pneumoniae [2]) is reported as 13.2 mg/kg and the MIC (Staphylococcus aureus [3]) is reported as ≤ 0.125 µg/mL. For the same compound, the MIC (Streptococcus pneumoniae [4]) was ≤ 0.125 µg/mL, the MIC (Streptococcus pneumoniae [5]) was ≤ 0.125 µg/mL and the MIC (Staphylococcus aureus [6]) was > 64 µg/mL. For the same compound, the MIC (Staphylococcus aureus [7]) was 0.25 µg/mL (≈ 0.308 µM).

For `CC1(C)S[C@@H]2[C@H](NC(=O)Cc3ccccc3)C(=O)N2[C@H]1C(=O)O` [PENICILLIN G], the MIC (Streptococcus pneumoniae [1]) was 32 µg/mL (≈ 95.7 µM), the MIC (Staphylococcus aureus [3]) was ≤ 0.125 µg/mL and the MIC (Streptococcus pneumoniae [4]) was 0.06 µg/mL (≈ 0.179 µM). For the same compound, the MIC (Streptococcus pneumoniae [5]) was 0.03 µg/mL (≈ 0.0897 µM), the MIC (Staphylococcus aureus [6]) was 64 µg/mL (≈ 191 µM) and the ED50 (Staphylococcus aureus [8]) was > 135 mg/kg. For the same compound, the MIC (Staphylococcus aureus [7]) was ≤ 0.125 µg/mL.

For `CN[C@H](CC(C)C)C(=O)N[C@H]1C(=O)N[C@@H](CC(N)=O)C(=O)N[C@H]2C(=O)N[C@H]3C(=O)N[C@H](C(=O)N[C@H](C(=O)O)c4cc(O)cc(O)c4-c4cc3ccc4O)[C@H](O)c3ccc(c(Cl)c3)Oc3cc2cc(c3O[C@@H]2O[C@H](CO)[C@@H](O)[C@H](O)[C@H]2O[C@H]2C[C@](C)(N)[C@H](O)[C@H](C)O2)Oc2ccc(cc2Cl)[C@H]1O` [VANCOMYCIN], the MIC (Streptococcus pneumoniae [1]) was ≤ 0.125 µg/mL, the ED50 (Staphylococcus aureus [9]) was 1.5 mg/kg and the ED50 (Staphylococcus aureus [10]) was 2.8 mg/kg. It also gave an MIC (Streptococcus pneumoniae [4]) of 0.5 µg/mL (≈ 0.345 µM), an MIC (Streptococcus pneumoniae [5]) of 0.5 µg/mL (≈ 0.345 µM) and an ED50 (Staphylococcus aureus [8]) of 2.5 mg/kg.

With `CC1(C)S[C@@H]2[C@H](NC(=O)[C@H](N)c3ccc(O)cc3)C(=O)N2[C@H]1C(=O)O` [AMOXICILLIN] the MIC (Streptococcus pneumoniae [1]) was 4 µg/mL (≈ 10.9 µM), the ED50 (Staphylococcus aureus [11]) was > 50 mg/kg and the MIC (Staphylococcus aureus [3]) was 1 µg/mL (≈ 2.74 µM). It also gave an MIC (Streptococcus pneumoniae [4]) of 0.03 µg/mL (≈ 0.0821 µM), an MIC (Streptococcus pneumoniae [5]) of 0.03 µg/mL (≈ 0.0821 µM) and an MIC (Staphylococcus aureus [6]) of 128 µg/mL (≈ 350 µM). For the same compound, the MIC (Staphylococcus aureus [7]) was 0.5 µg/mL (≈ 1.37 µM).

In the case of `CC1(C)S[C@@H]2[C@H](NC(=O)COc3ccccc3)C(=O)N2[C@H]1C(=O)O` [PENICILLIN V], the ED50 (Streptococcus pneumoniae [2]) is reported as > 60 mg/kg.
